Here are results for 13 compounds from ChEMBL document CHEMBL1137712, “Antidyslipidemic and antioxidative activities of 8-hydroxyquinoline derived novel keto-enamine Schiffs bases” (Eur J Med Chem, 2009).

Data set [1] has as its system Rattus norvegicus. The data set can be described thus: Antidyslipidemic activity against triton-induced hyperlipidemia in Charles Foster rat assessed as reduction in triglyceride level at 100 mg/kg, po after 18 hrs by spectrophotometry relative to control. The arrangement: scale not given: the % may be the effect or the level left. The data set is classed as functional. An outline of the steps: (§1)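 Male adult Charles Foster rats (200–225 g), six per group. Triton WR-1339 400 mg/kg ip with simultaneous oral dosing at 100 mg/kg in 0.2% w/v gum acacia suspension; diet withdrawn; vehicle controls. At 18 h, thiopentone anaesthesia, retro-orbital blood into EDTA, plasma diluted 1:3 in saline; Tc, Tg, Pl by standard enzymatic kits; Student's t-test versus triton group, P<0.05.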

Data set [2] relates to Rattus norvegicus. The data set can be described thus: Antidyslipidemic activity against triton-induced hyperlipidemia in Charles Foster rat assessed as reduction in total cholesterol level at 100 mg/kg, po after 18 hrs by spectrophotometry relative to control. The data set is classed as functional. The arrangement: scale not given: the % may be the effect or the level left. An outline of the steps:
as §1

The test system of data set [3] is Rattus norvegicus. The data set can be described thus: Antidyslipidemic activity against triton-induced hyperlipidemia in Charles Foster rat assessed as reduction in phospholipid level at 100 mg/kg, po after 18 hrs by spectrophotometry relative to control. The class given is functional. On the set-up: scale not given: the % may be the effect or the level left. An outline of the steps: as §1

For data set [4], the system named is Rattus norvegicus. The data set can be described thus: Antidyslipidemic activity in Charles Foster rat hyperlipidemia model assessed as suppression of triton-induced post heparin lipolytic activity at 100 mg/kg, po after 18 hrs by spectrophotometry relative to control. The data set is classed as functional. In a few lines: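 Post-heparin lipolytic activity in plasma of male Charles Foster rats given triton WR-1339 400 mg/kg ip plus oral dose 100 mg/kg in gum acacia, six per group, sampled at 18 h; assayed spectrophotometrically per Wing and Robinson, expressed as nmol free fatty acid formed/h/ml plasma; triton group compared with control, treated with triton group.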

Data set [5] in a line: Antioxidant activity assessed as inhibition microsomal lipid peroxidation at 200 ug/ml by thiobarbituric acid test. The data set is classed as functional. On the set-up: scale not given: the % may be the effect or the level left. The note with it: Microsome.
The nature of data set [6]: Antioxidant activity assessed as inhibition of xanthine-xanthine oxidase generated superoxide anion radical production at 200 ug/ml by spectrophotometry. The class given is functional. The arrangement: scale not given: the % may be the effect or the level left. An outline of the steps:
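Superoxide generated by xanthine, xanthine oxidase 0.04 U and nitroblue tetrazolium in 100 mM phosphate buffer pH 8.2, with or without compound sonicated in buffer; 37 °C for 30 min, stopped with glacial acetic acid; formazan read at 560 nm, percent inhibition from absorption coefficient 7.2 × 10³ M/cm; allopurinol reference.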

The nature of data set [7]: Antioxidant activity assessed as inhibition non-enzymatic reactants generated hydroxyl radical production at 200 ug/ml by spectrophotometry. The data set is classed as functional. On the set-up: scale not given: the % may be the effect or the level left. An outline of the steps:
(§2)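 Hydroxyl radicals generated non-enzymically from deoxyribose 2.8 mM, FeSO4 2 mM, sodium ascorbate 2.0 mM and H2O2 2.8 mM in 50 mM KH2PO4 pH 7.4, with or without compound, 37 °C for 90 min; MDA measured spectrophotometrically by thiobarbituric acid method, with reference samples and reagent blanks; mannitol reference.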

Data set [8] can be described thus: Antioxidant activity assessed as inhibition non-enzymatic reactants generated hydroxyl radical production at 100 ug/ml by spectrophotometry. The arrangement: scale not given: the % may be the effect or the level left. The class given is functional. In a few lines: as §2
Data set [9] can be described thus: Antioxidant activity assessed as inhibition of xanthine-xanthine oxidase generated superoxide anion radical production at 20 ug/ml by spectrophotometry. The class given is functional. On the set-up: scale not given: the % may be the effect or the level left. An outline of the steps:
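Superoxide generated enzymatically with xanthine, xanthine oxidase (0.04 U) and nitroblue tetrazolium in 100 mM phosphate buffer, pH 8.2, with or without test sample. Samples sonicated in phosphate buffer before use. Incubated 30 min at 37 °C, then stopped with glacial acetic acid. Formazan read at 560 nm. Percent inhibition calculated using formazan absorption coefficient 7.2 × 10³ M/cm.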

For the next data set, the system named is Vero. The data set can be described thus: Cytotoxicity against african green monkey Vero cells. The class given is cell-based. The note with it: chlorocebus sabaeus.
Data set [10] is described as follows: Cytotoxicity against primary osteoblast cells. The class given is cell-based.
The nature of data set [11]: Antioxidant activity assessed as inhibition microsomal lipid peroxidation at 100 ug/ml by thiobarbituric acid test. The data set is classed as functional. The arrangement: scale not given: the % may be the effect or the level left. The settings on record: Microsome.

Activity calls are given as the source filed them. The rule behind the calls is not given here.

Consider `Cc1ccc(C)c(OCCCC(C)(C)C(=O)O)c1` [GEMFIBROZIL], for which the Activity in the data set with Rattus norvegicus [1] was found to be 38%; in the data set on Rattus norvegicus [2], 36%; in the data set on Rattus norvegicus [3], 34%; in the data set with Rattus norvegicus [4] it was 27%.
Turning to `Cc1ccc(N/C=C2/C=C(C=O)c3cccnc3C2=O)cc1`, the Activity in data set [5] worked out at 41%; in the data set with Rattus norvegicus [1] it was 25%; in data set [6], 44%; in the data set with Rattus norvegicus [2], 23%; with Rattus norvegicus [3], 18%; in data set [7], 36%. In addition, in the data set with Rattus norvegicus [4], the Activity is reported as 5%.
Take `O=CC1=C/C(=C/NCCCN2CCOCC2)C(=O)c2ncccc21`: the result in [5], in [6] and in data set [7] was inactive. The result in the data set on Rattus norvegicus [1], with Rattus norvegicus [2] and in the data set with Rattus norvegicus [3] was Active. For the same compound, in the data set on Rattus norvegicus [4], the Activity came to 5%.
As for `CCN/C=C1/C=C(C=O)c2cccnc2C1=O`, the result (in data set [5]; in the data set with Rattus norvegicus [1]; in data set [6]; with Rattus norvegicus [2]; with Rattus norvegicus [3]; in data set [7]) was Active. The Activity in the data set with Rattus norvegicus [4] was found to be 5%.
Consider `CC(C)N/C=C1/C=C(C=O)c2cccnc2C1=O`, for which the Activity came to 35% in data set [5], 47% in data set [6], 38% in data set [7] and 5% in the data set on Rattus norvegicus [4]. Besides, the result in the data set with Rattus norvegicus [1], in the data set with Rattus norvegicus [2] and with Rattus norvegicus [3] was Active.
Turning to `OC[C@@H](O)[C@@H](O)[C@H](O)[C@H](O)CO`, in [8], the Activity is 50%.
Consider `CC(C)CCCCN/C=C1/C=C(C=O)c2cccnc2C1=O`, for which the outcome in [5], in [6] and in [7] was inactive. The result in the data set on Rattus norvegicus [1], in the data set with Rattus norvegicus [2] and in the data set with Rattus norvegicus [3] was Active. Also, in the data set with Rattus norvegicus [4], the Activity stood at 5%.
On to `Oc1ncnc2[nH]ncc12`, for which, in data set [9], the Activity is 84%.
On to `CN/C=C1/C=C(C=O)c2cccnc2C1=O`, for which the result in data set [5], in [6] and in data set [7] was Active. Also, the Activity in the data set on Rattus norvegicus [1] is recorded as 24%; in the data set on Vero, “Non-toxic”; in the data set with Rattus norvegicus [2] it was 26%; in [10] it was “Non-toxic”; with Rattus norvegicus [3], 25%; in the data set on Rattus norvegicus [4], 5%.
For `Cc1c(C)c2c(c(C)c1O)CC[C@@](C)(CCC[C@H](C)CCC[C@H](C)CCCC(C)C)O2`, the Activity in data set [11] turned out to be 47%.
Take `O=CC1=C/C(=C/NCCN2CCOCC2)C(=O)c2ncccc21`: the outcome in data set [5], in data set [6] and in data set [7] was inactive. In addition, the outcome in the data set with Rattus norvegicus [1], in the data set on Rattus norvegicus [2] and in the data set with Rattus norvegicus [3] was Active. Also, the Activity in the data set with Rattus norvegicus [4] is reported as 5%.
Regarding `CC(C)(C)N/C=C1/C=C(C=O)c2cccnc2C1=O`, the result (in data set [5]; with Rattus norvegicus [1]; in [6]; in the data set with Rattus norvegicus [2]; in the data set on Rattus norvegicus [3]; in data set [7]) was Active. Moreover, in the data set on Rattus norvegicus [4], the Activity is 5%.
Turning to `O=CC1=C/C(=C/NCc2ccccc2)C(=O)c2ncccc21`, the result in data set [5], in [6] and in data set [7] was Active. Besides, the Activity with Rattus norvegicus [4] is recorded as 5%.
